Data from ChEMBL document CHEMBL2029242 (J Med Chem, 2012).
pEC50, pIC50, pKd: −log10 of the molar value. Active and inactive are the calls of the source. The rule behind the calls is not given here.

Columns and labels:
A-375 = assay: Cytotoxicity against human A375 cells expressing BRAF V600E mutant after 72 hrs by cell titer blue assay; type: functional, cell-based; conditions: A-375, 72 h
In short: (§1)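 Cells were grown in ATCC-recommended media and kept overnight in 0.5% serum. They were then exposed to compound for 72 h, and Cell Titer Blue was added for 3 h. EC50 came from fluorometric concentration−response curves, run in duplicate and repeated at least once.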

[1] = biological target: Macrophage colony-stimulating factor 1 receptor (Homo sapiens, UniProt P07333); assay: Inhibition of CSF1R in human HEK293 cells after 1 hr by competition binding assay; type: cell-based
In short: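 Unbound kinase was captured on immobilized affinity ligand and quantified by qPCR. Kd came from eleven serial 3-fold dilutions, as the mean of duplicates.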

[2] = Volume of distribution in Cynomolgus monkey at 1 mg/kg, iv and 10 mg/kg, po; type: ADME, organism-based, Macaca fascicularis; conditions: in vivo
In short: (§2)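 Male non-naive cynomolgus monkeys (2.6–3.4 kg) and beagle dogs (10.3–11.9 kg), n = 3 each, were dosed in a crossover design with a ≥7-day washout. Doses were 10 mg/kg by nasogastric gavage and 1 mg/kg as a saphenous iv bolus, both free base in 22% HPβCD. Animals were fasted overnight until about 4 h post dose. Femoral plasma was sampled from predose to 24 h and analyzed by LC-MS/MS. Parameters came from noncompartmental analysis; mean ± SD reported.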

[3] = Oral bioavailability in Cynomolgus monkey at 10 mg/kg; type: ADME, organism-based, Macaca fascicularis; conditions: in vivo; in short: as §2
Mus musculus [4] = assay: Inhibition of BRAF V600E mutant-mediated MEK phosphorylation in human COLO205 cells xenografted in athymic nude mouse at 30 mg/kg, po after 6 hrs; type: functional; conditions: COLO 205, 6 h
In short: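 Mice bearing Colo-205 xenografts got one oral dose in 22% HPβCD; vehicle controls were run. Tumors were collected at time points over 24 h and lysed. pMEK and total MEK in the lysates were measured by immunoblotting and ELISA, and pMEK was normalized to total MEK.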

COLO 205 = assay: Antitumor activity against human COLO205 cells xenografted in athymic nude mouse at 100 mg/kg, po bid for 14 days; type: functional, organism-based; set-up: dose 100 mg/kg
In short: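 Athymic nude mice carried subcutaneous flank Colo-205 xenografts (1 × 10^6 cells), randomized at 150−200 mm3 (n = 10/group). Oral dosing BID for 14 days in 22% HPβCD against vehicle controls. Caliper volumes W2(L/2) taken three times weekly. Partial regression: volume fell in ≥3 successive measurements to below the starting volume while the tumor stayed palpable.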

[5] = Cmax in beagle dog at 10 mg/kg, po; type: ADME, organism-based, Canis lupus familiaris; set-up: dose 10 mg/kg, route oral; conditions: in vivo
In short: (§3)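 Single-dose PK. Rats: male Sprague−Dawley, jugular-catheterized, 1 mg/kg iv in 3:1 PEG400/water (n = 2) and 10 mg/kg po in Pharmatek #6 (n = 3). Female athymic nude mice: 100 mg/kg po in Pharmatek #6 (n = 3). Beagle dogs and male cynomolgus monkeys (n = 3): crossover, 1 mg/kg iv and 10 mg/kg po in 22% HPβCD, overnight fast. Plasma LC-MS/MS to 24 h; noncompartmental parameters, mean ± SD.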

Mus musculus [6] = assay: Toxicity in athymic nude mouse xenografted with human COLO205 cells at 30 mg/kg, po bid for 14 days measured upto 1 week post dosing; type: organism-based, COLO 205; set-up: dose 30 mg/kg, route oral; conditions: in vivo
In short: (§4)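 Athymic nude mice (20–25 g) were inoculated subcutaneously in the flank with 1×10^6 Colo-205 cells. At 150–200 mm3 they were randomized (n = 10/group) to oral vehicle (22% HPβCD) or 10, 30 or 100 mg/kg BID for 14 days. Calipers were used three times weekly. Body weight and behavior were monitored, with 7–10 days of follow-up after dosing. Partial regression meant volume falling in ≥3 successive measurements, ending below baseline but still palpable.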

[7] = Half life in Cynomolgus monkey at 1 mg/kg, iv and 10 mg/kg, po; type: ADME, organism-based, Macaca fascicularis; conditions: in vivo; in short: as §3
SK-MEL-28 = assay: Cytotoxicity against human SK-MEL-28 cells expressing BRAF V600E mutant after 72 hrs by cell titer blue assay; type: functional, cell-based; conditions: SK-MEL-28, 72 h; in short: as §1
LNCaP = assay: Cytotoxicity against human LNCAP cells expressing wild type BRAF after 72 hrs by cell titer blue assay; type: functional, cell-based; in short: as §1
HCT-116 = assay: Cytotoxicity against human HCT116 cells expressing wild type BRAF after 72 hrs by cell titer blue assay; type: functional, cell-based; conditions: HCT-116, 72 h; in short: as §1
Cytochrome P450 2D6 = Cytochrome P450 2D6 (Homo sapiens, UniProt P10635); assay: Inhibition of human CYP2D6; type: ADME
In short: (§5)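 Pooled human liver microsomes (0.25 mg/mL) with NADPH (1 mM) and five pooled probe substrates (testosterone, diclofenac, dextromethorphan, mephenytoin, phenacetin). Test compound ran at eight concentrations, 0.31−40 μM, 20 min at 37 °C, with pooled control inhibitors in parallel. Isoform-specific metabolites were measured by LC-MS/MS.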

[8] = biological target: Mitogen-activated protein kinase 1 (Homo sapiens, UniProt P28482); assay: Inhibition of ERK2 in human HEK293 cells after 1 hr by competition binding assay; type: cell-based
In short: (§6)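 KINOMEscan competition binding. Binding reactions ran at rt for 1 h. Unbound kinase was captured on an immobilized affinity ligand and quantified by qPCR. Each kinase was tested individually.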

DU-145 = assay: Cytotoxicity against human DU145 cells expressing wild type BRAF after 72 hrs by cell titer blue assay; type: functional, cell-based; conditions: DU-145, 72 h; in short: as §1
Cytochrome P450 1A2 = Cytochrome P450 1A2 (Homo sapiens, UniProt P05177); assay: Inhibition of human CYP1A2; type: ADME; in short: as §5
hERG (KCNH2) = hERG (KCNH2) (Homo sapiens, UniProt Q12809); assay: Inhibition of human ERG at 10 uM
In short: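 Whole-cell patch clamp on CHO cells stably expressing hERG. Baseline was set in external solution with 0.1% DMSO. Test article was then applied until steady state, up to 12 min.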

[9] = Cmax in Cynomolgus monkey at 10 mg/kg, po; type: ADME, organism-based, Macaca fascicularis; set-up: dose 10 mg/kg, route oral; conditions: in vivo; in short: as §3
Mus musculus [10] = assay: Toxicity in athymic nude mouse xenografted with human COLO205 cells at 30 mg/kg, po bid for 14 days; type: organism-based, COLO 205; set-up: dose 30 mg/kg, route oral; conditions: in vivo, 336 h; in short: as §4
[11] = Oral bioavailability in Sprague-Dawley rat at 10 mg/kg; type: ADME, organism-based; conditions: in vivo
In short: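 Male Sprague-Dawley rats (250–350 g, jugular-catheterized) received a single dose either iv at 1 mg/kg in 3:1 PEG400/water (n = 2) or po at 10 mg/kg in Pharmatek #6 (n = 3). Plasma was sampled at 5 min (iv only), 15 and 30 min, and 1, 2, 4, 6 and 24 h. Samples were analyzed by LC-MS/MS after acetonitrile precipitation. Parameters came from noncompartmental linear-trapezoidal analysis of individual animals.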

[12] = biological target: Dual specificity mitogen-activated protein kinase kinase 2 (Homo sapiens, UniProt P36507); assay: Inhibition of MEK2 in human HEK293 cells after 1 hr by competition binding assay; type: cell-based; in short: as §6
HT-144 = assay: Cytotoxicity against human HT144 cells expressing BRAF V600E mutant after 72 hrs by cell titer blue assay; type: functional, cell-based; conditions: HT-144, 72 h; in short: as §1
[13] = Cmax in athymic nude mouse at 100 mg/kg, po; type: ADME, organism-based; set-up: dose 100 mg/kg, route oral; conditions: in vivo; in short: as §3

Sequence of Macrophage colony-stimulating factor 1 receptor (P07333 whole entry): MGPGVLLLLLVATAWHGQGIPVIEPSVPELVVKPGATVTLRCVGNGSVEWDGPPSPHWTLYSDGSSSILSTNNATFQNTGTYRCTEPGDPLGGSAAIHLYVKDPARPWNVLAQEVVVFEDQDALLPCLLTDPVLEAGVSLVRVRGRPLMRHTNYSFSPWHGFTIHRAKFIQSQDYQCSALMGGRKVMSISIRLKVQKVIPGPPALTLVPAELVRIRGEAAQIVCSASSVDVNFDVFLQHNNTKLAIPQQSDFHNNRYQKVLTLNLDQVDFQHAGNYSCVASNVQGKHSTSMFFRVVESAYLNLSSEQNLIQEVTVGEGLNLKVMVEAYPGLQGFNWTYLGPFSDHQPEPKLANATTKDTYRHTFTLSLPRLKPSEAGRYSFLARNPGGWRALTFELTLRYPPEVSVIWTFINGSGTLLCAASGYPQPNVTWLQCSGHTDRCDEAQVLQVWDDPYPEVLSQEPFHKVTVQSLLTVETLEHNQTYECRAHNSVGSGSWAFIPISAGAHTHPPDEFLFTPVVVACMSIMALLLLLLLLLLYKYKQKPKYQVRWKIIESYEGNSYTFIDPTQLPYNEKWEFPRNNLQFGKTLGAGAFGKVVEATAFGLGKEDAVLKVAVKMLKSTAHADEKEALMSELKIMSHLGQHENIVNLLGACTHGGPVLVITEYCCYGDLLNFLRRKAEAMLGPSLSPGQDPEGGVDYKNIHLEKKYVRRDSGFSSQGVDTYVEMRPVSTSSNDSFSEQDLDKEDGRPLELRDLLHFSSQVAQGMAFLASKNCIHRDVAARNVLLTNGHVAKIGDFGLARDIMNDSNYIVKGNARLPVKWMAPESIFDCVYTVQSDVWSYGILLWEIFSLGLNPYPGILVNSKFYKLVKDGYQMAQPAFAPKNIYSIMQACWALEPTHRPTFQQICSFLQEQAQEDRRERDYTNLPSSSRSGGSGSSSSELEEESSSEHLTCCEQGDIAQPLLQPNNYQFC
Sequence of Cytochrome P450 1A2 (P05177 whole entry): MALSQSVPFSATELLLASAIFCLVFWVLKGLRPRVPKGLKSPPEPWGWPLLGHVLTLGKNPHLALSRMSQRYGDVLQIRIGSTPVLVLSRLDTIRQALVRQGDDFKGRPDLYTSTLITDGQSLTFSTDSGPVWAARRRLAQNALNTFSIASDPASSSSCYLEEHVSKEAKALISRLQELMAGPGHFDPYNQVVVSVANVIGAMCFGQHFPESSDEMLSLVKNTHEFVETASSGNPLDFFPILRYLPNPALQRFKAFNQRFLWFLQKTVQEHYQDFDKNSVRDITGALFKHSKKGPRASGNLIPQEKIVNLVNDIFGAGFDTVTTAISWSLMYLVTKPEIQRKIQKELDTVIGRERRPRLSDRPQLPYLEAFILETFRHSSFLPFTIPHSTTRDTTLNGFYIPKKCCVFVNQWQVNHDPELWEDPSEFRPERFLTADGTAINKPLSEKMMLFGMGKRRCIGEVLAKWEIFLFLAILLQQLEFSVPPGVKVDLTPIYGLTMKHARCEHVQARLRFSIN
Sequence of Cytochrome P450 2D6 (P10635 whole entry, canonical isoform): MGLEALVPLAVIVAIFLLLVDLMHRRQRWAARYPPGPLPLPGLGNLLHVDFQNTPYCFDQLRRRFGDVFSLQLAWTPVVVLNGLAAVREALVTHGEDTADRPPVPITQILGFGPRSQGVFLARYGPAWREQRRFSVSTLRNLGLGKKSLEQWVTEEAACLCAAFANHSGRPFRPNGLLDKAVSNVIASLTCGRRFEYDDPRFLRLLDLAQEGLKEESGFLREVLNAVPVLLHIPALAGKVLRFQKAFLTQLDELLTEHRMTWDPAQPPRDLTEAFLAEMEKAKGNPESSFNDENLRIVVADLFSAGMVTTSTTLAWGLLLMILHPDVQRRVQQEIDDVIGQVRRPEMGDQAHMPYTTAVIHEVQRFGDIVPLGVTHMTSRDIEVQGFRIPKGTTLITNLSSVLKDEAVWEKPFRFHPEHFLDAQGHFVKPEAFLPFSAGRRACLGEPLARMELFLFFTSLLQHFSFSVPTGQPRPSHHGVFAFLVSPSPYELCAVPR
Sequence of Dual specificity mitogen-activated protein kinase kinase 2 (P36507 whole entry): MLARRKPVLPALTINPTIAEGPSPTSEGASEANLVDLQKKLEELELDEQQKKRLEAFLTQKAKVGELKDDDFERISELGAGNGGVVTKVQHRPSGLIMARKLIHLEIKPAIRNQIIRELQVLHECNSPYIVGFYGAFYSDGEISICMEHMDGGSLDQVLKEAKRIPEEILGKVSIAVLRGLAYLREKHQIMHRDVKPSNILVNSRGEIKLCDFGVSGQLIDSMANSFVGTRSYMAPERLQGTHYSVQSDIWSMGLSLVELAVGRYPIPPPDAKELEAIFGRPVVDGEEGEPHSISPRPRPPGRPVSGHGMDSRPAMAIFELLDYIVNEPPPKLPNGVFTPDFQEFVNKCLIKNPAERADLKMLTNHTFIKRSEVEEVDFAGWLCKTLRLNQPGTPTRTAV
Sequence of hERG (KCNH2) (Q12809 whole entry): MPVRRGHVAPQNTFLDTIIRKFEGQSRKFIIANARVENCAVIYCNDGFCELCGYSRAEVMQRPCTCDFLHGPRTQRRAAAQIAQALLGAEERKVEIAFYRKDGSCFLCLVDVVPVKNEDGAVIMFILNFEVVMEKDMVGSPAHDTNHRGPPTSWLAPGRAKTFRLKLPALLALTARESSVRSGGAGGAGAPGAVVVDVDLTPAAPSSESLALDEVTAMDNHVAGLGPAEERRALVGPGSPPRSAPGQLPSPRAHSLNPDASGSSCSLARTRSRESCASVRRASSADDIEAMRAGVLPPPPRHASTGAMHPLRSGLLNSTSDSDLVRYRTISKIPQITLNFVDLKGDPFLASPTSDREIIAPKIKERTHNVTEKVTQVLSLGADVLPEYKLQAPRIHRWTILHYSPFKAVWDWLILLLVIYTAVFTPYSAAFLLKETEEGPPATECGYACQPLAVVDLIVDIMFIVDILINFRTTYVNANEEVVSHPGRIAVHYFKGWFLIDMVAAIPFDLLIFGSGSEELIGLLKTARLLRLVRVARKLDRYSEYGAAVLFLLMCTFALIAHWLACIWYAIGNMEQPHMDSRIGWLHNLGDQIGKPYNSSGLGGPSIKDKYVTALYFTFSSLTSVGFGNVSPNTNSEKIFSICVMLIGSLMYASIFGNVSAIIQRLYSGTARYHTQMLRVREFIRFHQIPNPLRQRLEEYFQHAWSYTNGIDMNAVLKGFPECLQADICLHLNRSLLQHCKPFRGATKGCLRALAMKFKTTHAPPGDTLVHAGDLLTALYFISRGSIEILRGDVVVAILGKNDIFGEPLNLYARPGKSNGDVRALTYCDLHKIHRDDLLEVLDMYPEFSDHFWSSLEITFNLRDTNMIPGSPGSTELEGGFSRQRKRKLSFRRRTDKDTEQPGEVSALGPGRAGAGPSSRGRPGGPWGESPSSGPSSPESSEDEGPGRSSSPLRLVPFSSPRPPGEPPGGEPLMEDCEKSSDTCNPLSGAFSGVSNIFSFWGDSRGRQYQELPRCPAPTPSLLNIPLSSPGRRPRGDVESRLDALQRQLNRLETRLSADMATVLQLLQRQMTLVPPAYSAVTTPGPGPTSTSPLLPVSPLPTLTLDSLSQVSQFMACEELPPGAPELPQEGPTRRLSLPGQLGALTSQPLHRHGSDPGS
Sequence of Mitogen-activated protein kinase 1 (P28482 whole entry): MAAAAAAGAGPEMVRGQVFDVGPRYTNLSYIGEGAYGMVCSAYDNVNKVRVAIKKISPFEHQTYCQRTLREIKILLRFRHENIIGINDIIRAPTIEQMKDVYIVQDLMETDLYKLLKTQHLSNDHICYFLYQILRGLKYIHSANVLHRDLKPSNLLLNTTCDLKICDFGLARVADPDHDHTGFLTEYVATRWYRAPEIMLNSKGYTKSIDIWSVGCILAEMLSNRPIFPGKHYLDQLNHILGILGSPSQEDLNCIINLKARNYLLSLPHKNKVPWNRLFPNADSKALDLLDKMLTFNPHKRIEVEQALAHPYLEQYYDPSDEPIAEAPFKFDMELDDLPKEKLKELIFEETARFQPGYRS

- pKd [1]: 8.05
- Vd [2]: 2.5 L/kg
- bioavailability [3]: 100%
- Cmax [5]: 5.2 µM
- half-life [7]: 294 min
- pIC50 (Cytochrome P450 2D6): < 5.00
- pKd [8]: < 5.00
- pIC50 (Cytochrome P450 1A2): < 5.00
- Cmax [9]: 4.3 µM
- bioavailability [11]: 94%
- pKd [12]: 5.08
- Cmax [13]: 35.6 µM
SMILES: COc1cc2ncnc(Oc3cccc(NC(=O)Nc4cc(C(C)(C)C(F)(F)F)on4)c3)c2cc1OC [CEP-32496]
- pIC50 (A-375): 7.11
- inhibition in vivo at 30 mg/kg (Mus musculus [4]): 75%
- Activity (COLO 205): Active
- Activity (Mus musculus [6]): Non-toxic
- pEC50 (SK-MEL-28): 6.34
- pEC50 (LNCaP): 5.18
- pEC50 (HCT-116): 6.17
- pEC50 (DU-145): 5.54
- inhibition at 10 µM (hERG (KCNH2)): < 10%
- Activity (Mus musculus [10]): Non-toxic
- pEC50 (HT-144): 6.64
